Measurements as given in ChEMBL document CHEMBL1147846, “Synthetic 2',5'-dimethoxychalcones as G(2)/M arrest-mediated apoptosis-inducing agents and inhibitors of nitric oxide production in rat macrophages” (Eur J Med Chem, 2007).

Key:
HT-29 = test: Cytotoxicity against human HT29 cells by MTT microassay; format: functional, cell-based
Procedure, shortened: (§1)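 MTT microassay in cultured human tumour cells from ATCC. Compounds were dissolved in DMSO and diluted in culture medium to 0.1% DMSO. Controls received medium with 0.1% DMSO, and 5-fluorouracil was the positive control. IC50 is given as mean ± SD, n = 3.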

MCF7 [1] = test: Cytotoxicity against human MCF7 cells by MTT microassay; format: functional, cell-based; procedure, shortened: as §1
A549 = test: Cytotoxicity against human A549 cells by MTT microassay; format: functional, cell-based; procedure, shortened: as §1
[2] = Cytotoxicity against human Hep 3B cells by MTT microassay; format: functional, cell-based, Hep 3B2; settings: Hep3B; procedure, shortened: as §1
RAW [3] = test: Inhibition of 1ug/ml LPS-stimulated nitirc oxide accumulation in RAW 264 cells after 24 hrs; format: functional, cell-based, Mus musculus; settings: for IC50: Mus musculus, RAW, 24 h
Procedure, shortened: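 RAW 264.7 cells were activated with LPS for 24 h. NO was measured as nitrite accumulated in the medium, by Griess reaction. 1400W was the positive control. Results are mean ± SD, n = 3.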

Neutrophil [4] = test: Inhibition of 5 ug/ml CB-stimulated Lysozyme release from rat neutrophils; format: functional, cell-based; settings: for IC50: Rattus norvegicus, Neutrophil
Procedure, shortened: (§2)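 Rat neutrophils were stimulated with fMLP plus cytochalasin B, and β-glucuronidase and lysozyme release were measured. Trifluoperazine was the positive control. IC50 is mean ± SD, n = 3; where IC50 exceeds 30, % inhibition at 30 is shown.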

[5] = Inhibition of histamine release from rat mast cells; format: functional; design: Inhibition: concentration or dose not given beside the values; settings: for IC50: Rattus norvegicus
Neutrophil [6] = test: Inhibition of 0.3 uM fMLP-stimulated superoxide anion generation in rat neutrophils; format: functional, cell-based; settings: for IC50: Rattus norvegicus, Neutrophil
Procedure, shortened: (§3)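 Rat neutrophils, with superoxide anion generation triggered by either fMLP combined with cytochalasin B or by PMA (3 nM).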

RAW [7] = test: Inhibition of 1 ug/ml LPS-stimulated TNFalpha accumulation in RAW 264 cells after 24 hrs; format: functional, cell-based, Mus musculus; settings: for IC50: Mus musculus, RAW, 24 h
Procedure, shortened: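 RAW 264.7 cells were activated with LPS, and TNF-α formation in the culture medium was measured. Genistein was the positive control. Results are mean ± SD, n = 3.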

[8] = Inhibition of beta-glucuronidase release from rat mast cells; format: functional; design: Inhibition: concentration or dose not given beside the values; settings: for IC50: Rattus norvegicus
Neutrophil [9] = test: Inhibition of 3 nM PMA-stimulated superoxide anion generation in rat neutrophils; format: functional, cell-based; settings: for IC50: Rattus norvegicus, Neutrophil; procedure, shortened: as §3
Neutrophil [10] = test: Inhibition of 1 uM fMLP-stimulated beta-Glucuronidase release from rat neutrophils; format: functional, cell-based; settings: for IC50: Rattus norvegicus, Neutrophil; procedure, shortened: as §2
MCF7 [11] = test: Induction of apoptosis in MCF7 cells assessed as subG1-phase accumulation at 34.7 uM after 72 hrs; format: functional, Homo sapiens
Procedure, shortened: (§4)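 MCF-7 cells were exposed to compound and washed with PBS at each time point. They were fixed in 4% paraformaldehyde/PBS (pH 7.4) for 30 min at room temperature, then permeabilized in 0.1% Triton X-100/0.1% sodium citrate for 2 min at 4 °C. PI staining followed for 30 min at 37 °C. FACScan flow cytometry counted ≥5000 cells. Apoptosis is the sub-G1 DNA fraction; controls received medium; three independent experiments.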

MCF7 [12] = test: Induction of apoptosis in MCF7 cells assessed as subG1-phase accumulation at 52 uM after 24 hrs; format: functional, Homo sapiens; procedure, shortened: as §4
MCF7 [13] = test: Induction of apoptosis in MCF7 cells assessed as subG1-phase accumulation at 34.7 uM after 24 hrs; format: functional, Homo sapiens; procedure, shortened: as §4
MCF7 [14] = test: Induction of apoptosis in MCF7 cells assessed as subG1-phase accumulation at 34.7 uM after 48 hrs; format: functional, Homo sapiens; procedure, shortened: as §4
MCF7 [15] = test: Induction of apoptosis in MCF7 cells assessed as subG1-phase accumulation at 52 uM after 72 hrs; format: functional, Homo sapiens; procedure, shortened: as §4
MCF7 [16] = test: Induction of apoptosis in MCF7 cells assessed as subG1-phase accumulation at 8.7 uM after 48 hrs; format: functional, Homo sapiens; procedure, shortened: as §4
MCF7 [17] = test: Induction of apoptosis in MCF7 cells assessed as subG1-phase accumulation at 8.7 uM after 24 hrs; format: functional, Homo sapiens; procedure, shortened: as §4
MCF7 [18] = test: Induction of apoptosis in MCF7 cells assessed as subG1-phase accumulation at 8.7 uM after 72 hrs; format: functional, Homo sapiens; procedure, shortened: as §4
MCF7 [19] = test: Induction of apoptosis in MCF7 cells assessed as subG1-phase accumulation at 52 uM after 48 hrs; format: functional, Homo sapiens; procedure, shortened: as §4

Row | SMILES | IC50 (HT-29) | IC50 (MCF7 [1]) | IC50 (A549) | IC50 [2] | IC50 (RAW [3]) | IC50 (Neutrophil [4]) | IC50 ([5]; read-out: IC50) | IC50 (Neutrophil [6]) | IC50 (RAW [7]) | IC50 [8] | Inhibition (Neutrophil [9]) | IC50 (Neutrophil [9]) | IC50 (Neutrophil [10]) | other results
1 | COc1ccc(OC)c(C(=O)/C=C/c2ccoc2)c1 | 21.3 µM | 18.2 µM | 22.1 µM | 12 µM |  |  |  |  |  |  |  |  |  | 
2 | CC(=N)NCc1cccc(CN)c1 [1400W] |  |  |  |  | 5.2 µM |  |  |  |  |  |  |  |  | 
3 | COc1ccc(OC)c(C(=O)/C=C/c2ccc(OC(=O)/C=C/c3cc(OC)c(OC)c(OC)c3)cc2)c1 | 23.8 µM | 6.4 µM | 36.7 µM | 23.2 µM |  |  |  |  |  |  |  |  |  | 
4 | COc1ccc(OC)c(C(=O)/C=C/c2cccs2)c1 | 13.3 µM | 3.8 µM | 11 µM | 8.4 µM | > 10 µM | 14.6 µM | > 30 µM | > 30 µM | > 30 µM | > 30 µM | 7.9% | > 30 µM | > 30 µM | Inhibition [5]: 0.8%; Inhibition (Neutrophil [6]): 47.2%; Inhibition (RAW [7]): 5.9%; Inhibition [8]: -4.6%; Inhibition (Neutrophil [10]): 38.5%; Inhibition (RAW [3]): 49.8%
5 | COc1ccc(/C=C/C(=O)Oc2ccc(/C=C/C(=O)c3cc(OC)ccc3OC)cc2)cc1 | 23 µM | 4.1 µM | 60.4 µM | 42.6 µM |  |  |  |  |  |  |  |  |  | 
6 | COc1ccc(OC)c(C(=O)/C=C/c2ccc(Br)o2)c1 | 15.2 µM | 11 µM | 14.9 µM | 11 µM | 12.8 µM | > 30 µM | > 30 µM | 19.7 µM | > 30 µM | > 30 µM | -2.2% | > 30 µM | > 30 µM | Inhibition (Neutrophil [4]): 33.4%; Inhibition [5]: 6.3%; Inhibition (RAW [7]): 35.6%; Inhibition [8]: -13.3%; Inhibition (Neutrophil [10]): 36.9%
7 | c1ccc2c(c1)[I+]c1ccccc1-2 [DIPHENYLENEIODONIUM CHLORIDE] |  |  |  |  |  |  |  | 5.8 µM |  |  |  | 3.3 µM |  | 
8 | COc1ccc(OC)c(C(=O)/C=C/c2sccc2C)c1 | 19.4 µM | 7.6 µM | 22.2 µM | 16.7 µM |  |  |  |  |  |  |  |  |  | 
9 | COc1ccc(OC)c(C(=O)/C=C/c2ccc(OC/C=C/c3ccccc3)cc2)c1 | 26.3 µM | 19 µM | 39.8 µM | 17.3 µM | > 30 µM | > 30 µM | > 30 µM | > 10 µM | > 30 µM | > 30 µM | 4.1% | > 10 µM | > 30 µM | Inhibition (Neutrophil [4]): 33.1%; Inhibition [5]: 0.3%; Inhibition (Neutrophil [6]): -71.9%; Inhibition (RAW [7]): 15%; Inhibition [8]: -11.2%; Inhibition (Neutrophil [10]): 18.8%; Inhibition (RAW [3]): 27.9%
10 | O=c1[nH]cc(F)c(=O)[nH]1 [FLUOROURACIL] | 0.6 µM | 1.5 µM | 3.1 µM | 0.6 µM |  |  |  |  |  |  |  |  |  | 
11 | COc1ccc(OC)c(C(=O)/C=C/c2ccc(C)s2)c1 | 1.8 µM | 2.6 µM | 4.5 µM | 3.4 µM | 6.7 µM | > 30 µM | > 30 µM | > 30 µM | > 30 µM | > 30 µM | -11.9% | > 30 µM | > 30 µM | Inhibition (Neutrophil [4]): 37.4%; Activity (MCF7 [11]): 62.4%; Inhibition [5]: 43.5%; Activity (MCF7 [12]): 5.09%; Activity (MCF7 [13]): 4.05%; Activity (MCF7 [14]): 18.68%; Inhibition (Neutrophil [6]): 49.1%; Inhibition (RAW [7]): 46%; Inhibition [8]: -2.7%; Inhibition (Neutrophil [10]): 45.6%; Activity (MCF7 [15]): 63.79%; Activity (MCF7 [16]): 16.39%; Activity (MCF7 [17]): 7.52%; Activity (MCF7 [18]): 41.61%; Activity (MCF7 [19]): 21.23%
12 | COc1ccc(OC)c(C(=O)/C=C/c2ccsc2)c1 | 5.3 µM | 3.7 µM | 3.8 µM | 5.7 µM |  |  |  |  |  |  |  |  |  | 
13 | COc1ccc(OC)c(C(=O)/C=C/c2ccc(C)o2)c1 | 43 µM | 10.3 µM | 51.5 µM | 26.5 µM | > 10 µM | 17.8 µM |  | > 30 µM | > 10 µM | > 30 µM | 39% | > 30 µM | 22.2 µM | Inhibition [5]: 17.5%; IC50 [5]: > 30 µM; Inhibition (Neutrophil [6]): 48.1%; Inhibition (RAW [7]): -10.5%; Inhibition [8]: 12.7%; Inhibition (RAW [3]): 29.5%
14 | COc1ccc(OC)c(C(=O)/C=C/c2ccc(OC(=O)/C=C/c3ccc(C)cc3)cc2)c1 | 16.4 µM | 12.6 µM | 29.7 µM | 29 µM |  |  |  |  |  |  |  |  |  | 
15 | CN1CCN(CCCN2c3ccccc3Sc3ccc(C(F)(F)F)cc32)CC1 [TRIFLUOPERAZINE] |  |  |  |  |  | 12.7 µM |  |  |  |  |  |  | 13.2 µM | 
16 | COc1ccc(OC)c(C(=O)/C=C/c2ccco2)c1 | 24.8 µM | 10.5 µM | 27.9 µM | 19 µM | 5.7 µM | 8.3 µM | > 30 µM | 3 µM | 4.6 µM | 18.4 µM | 49.1% | > 30 µM | 6.2 µM | 
17 | O=c1c(-c2ccc(O)cc2)coc2cc(O)cc(O)c12 [GENISTEIN] |  |  |  |  |  |  |  |  | 18.1 µM |  |  |  |  | 
18 | CC(=O)O[C@H](CC=C(C)C)C1=CC(=O)c2c(O)ccc(O)c2C1=O [ACETYLSHIKONIN] |  |  |  |  |  |  | 2 µM |  |  | 2.2 µM |  |  |  | 
